Measured values published in ChEMBL document CHEMBL3286389, “Targeting class A and C serine β-lactamases with a broad-spectrum boronic acid derivative” (J Med Chem, 2014).

How the values were obtained:
[1] = Competitive inhibition of Escherichia coli beta-lactamase AmpC using nitrocefin as substrate by UV-Vis spectrophotometry
Method in brief: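 Pinacol esters were tested uncleaved and hydrolysed to free acid in 50 mM phosphate pH 7.4. Ki derived from IC50 plots assuming competitive inhibition.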

[2] = Competitive inhibition of wild type beta-lactamase TEM-1 (unknown origin) expressed in Escherichia coli using 6-beta-furylacryloylamido-penicillanic acid as substrate by spectrophotometry
Method in brief: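 TEM-1, purified. Reactions started by 0.3 nM enzyme in the AmpC assay buffer (50 mM Tris pH 7.0). FAP substrate, absorbance change at 340 nm. Inhibitor stocks were 50 mM in DMSO, diluted in phosphate pH 7. Ki from comparison of progress curves with and without inhibitor.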

[3] = Competitive inhibition of Escherichia coli beta-lactamase AmpC N289A mutant using nitrocefin as substrate by UV-Vis spectrophotometry

**Q.** For `O=C(Cc1cccs1)N[C@H](B(O)O)c1cccc(C(=O)O)c1`, which Ki [1] is on record?
**A.** 1 nM

**Q.** And the Ki [2]?
**A.** 64 nM

**Q.** For `CC(=O)/C=C/c1c(B(O)O)sc2ccccc12`, which Ki [1] is on record?
**A.** 240 nM

**Q.** With `O=C(O)/C=C/c1c(B(O)O)sc2ccccc12` as the molecule, how does the Ki [1] read?
**A.** 90 nM

**Q.** What about the Ki [3] of the same molecule?
**A.** 50 nM

**Q.** Which Ki [2] does the source give for `OB(O)c1cc2ccccc2s1` here?
**A.** 50000 nM
